The values that follow come from ChEMBL document CHEMBL4422636, “Investigation of the structural requirements for N-methyl-D-aspartate receptor positive and negative allosteric modulators based on 2-naphthoic acid” (Eur J Med Chem, 2019).

The structures appear in SMILES notation. Calls of active or inactive are those of the source. The rule behind the calls is not given here.

The target in series [1] is T1, Glutamate NMDA receptor; Grin1/Grin2a (Rattus norvegicus, UniProt P35439+Q00959). In words: Negative allosteric modulation of rat GluN1/GluN2A expressed in Xenopus laevis oocytes assessed as inhibition of L-glutamate/glycine-induced current response at holding potential -60 mV by two-electrode voltage clamp method. It is filed as cell-based. The procedure, abridged:
(§1)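 Oocytes injected with GluN1a plus GluN2A, 2B, 2C or 2D RNA (1:1–3 molar, 15–30 ng total) and kept in ND-96 at 17°C for 1–5 days. TEVC at −60 mV in HEPES-buffered NaCl/KCl/BaCl2 saline, pH 7.4. […] Curves were fitted to give EC50/IC50 and maximal potentiation or inhibition, mean ± s.e.m.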

The target in series [2] is T2, Ionotropic glutamate receptor NMDA 1/2D (Rattus norvegicus, UniProt P35439+Q62645). Put plainly: Negative allosteric modulation of rat GluN1/GluN2D expressed in Xenopus laevis oocytes assessed as inhibition of L-glutamate/glycine-induced current response at holding potential -60 mV by two-electrode voltage clamp method. The series is classed as cell-based. The essentials:
as §1
In general terms: Two-electrode voltage clamp is typically applied to oocytes expressing channels or transporters.

For series [3], the target named is Ionotropic glutamate receptor NMDA 1/2D (Rattus norvegicus) (UniProt P35439+Q62645). In words: Negative allosteric modulation of rat GluN1/GluN2D expressed in Xenopus laevis oocytes assessed as inhibition of L-glutamate/glycine-induced current response at holding potential -60 mV by two-electrode voltage clamp method relative to untreated control. Further details: concentration or dose not given beside the values. The series is classed as cell-based. The procedure, abridged:
as §1

In series [4] the target is T3, Glutamate NMDA receptor; Grin1/Grin2c (Rattus norvegicus, UniProt P35439+Q00961). In words: Negative allosteric modulation of rat GluN1/GluN2C expressed in Xenopus laevis oocytes assessed as inhibition of L-glutamate/glycine-induced current response at holding potential -60 mV by two-electrode voltage clamp method. It is filed as cell-based. The essentials:
as §1

In series [5] the target is Glutamate receptor ionotropic, NMDA 2B (Rattus norvegicus) (UniProt Q00960). Put plainly: Allosteric modulation of rat GluN2B expressed in Xenopus laevis oocytes assessed as L-glutamate/glycine-induced current response at 100 uM at holding potential -60 mV by two-electrode voltage clamp method relative to L-glutamate/glycine. It is filed as cell-based. The procedure, abridged:
(§2)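 GluN1a with one GluN2 subunit; RNAs mixed 1:1–3 molar, 15–30 ng total injected into Xenopus oocytes, which were held in ND-96 at 17°C for 1–5 days. TEVC at −60 mV in 116 mM NaCl, 2 mM KCl, 0.3 mM BaCl2, 5 mM HEPES, pH 7.4. […] Reported as % of agonist-alone response, mean ± s.e.m., n≥4.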

The target of series [6] is T4, Glutamate NMDA receptor; Grin1/Grin2c (Rattus norvegicus) (UniProt P35439+Q00961). Put plainly: Negative allosteric modulation of rat GluN1/GluN2C expressed in Xenopus laevis oocytes assessed as inhibition of 300 uM glutamate/glycine-induced current response at 30 uM at -60 mV holding potential by two-electrode voltage clamp method. The series is classed as cell-based.

Series [7] has as its target T4, Glutamate NMDA receptor; Grin1/Grin2c (Rattus norvegicus). Put plainly: Negative allosteric modulation of rat GluN1/GluN2C expressed in Xenopus laevis oocytes assessed as inhibition of 10 uM glutamate/glycine-induced current response at 30 uM at -60 mV holding potential by two-electrode voltage clamp method. The series is classed as cell-based.
For series [8], the target named is T5, Glutamate NMDA receptor; Grin1/Grin2b (Rattus norvegicus, UniProt P35439+Q00960). Put plainly: Negative allosteric modulation of rat GluN1/GluN2B expressed in Xenopus laevis oocytes assessed as inhibition of L-glutamate/glycine-induced current response at holding potential -60 mV by two-electrode voltage clamp method. The series is classed as cell-based. The procedure, abridged:
as §1

Series [9] deals with Glutamate receptor ionotropic, NMDA 2A (Rattus norvegicus) (UniProt Q00959). Put plainly: Allosteric modulation of rat GluN2A expressed in Xenopus laevis oocytes assessed as L-glutamate/glycine-induced current response at 100 uM at holding potential -60 mV by two-electrode voltage clamp method relative to L-glutamate/glycine. The series is classed as cell-based. The essentials:
as §2

Series [10] deals with Glutamate receptor ionotropic, NMDA 2D (Rattus norvegicus) (UniProt Q62645). Put plainly: Allosteric modulation of rat GluN2D expressed in Xenopus laevis oocytes assessed as L-glutamate/glycine-induced current response at 100 uM at holding potential -60 mV by two-electrode voltage clamp method relative to L-glutamate/glycine. The series is classed as cell-based. The procedure, abridged:
as §2

Series [11] addresses Glutamate NMDA receptor; Grin1/Grin2b (Rattus norvegicus) (UniProt P35439+Q00960). Put plainly: Negative allosteric modulation of rat GluN1/GluN2B expressed in Xenopus laevis oocytes assessed as inhibition of L-glutamate/glycine-induced current response at holding potential -60 mV by two-electrode voltage clamp method relative to untreated control. Further details: concentration or dose not given beside the values. It is filed as cell-based. The essentials: as §1

For series [12], the target named is T4, Glutamate NMDA receptor; Grin1/Grin2c (Rattus norvegicus). In words: Negative allosteric modulation of rat GluN1/GluN2C expressed in Xenopus laevis oocytes assessed as inhibition of L-glutamate/glycine-induced current response at holding potential -60 mV by two-electrode voltage clamp method relative to untreated control. It is filed as cell-based. Also on record: concentration or dose not given beside the values. The procedure, abridged:
as §1

Series [13] has as its target Glutamate receptor ionotropic, NMDA 2C (Rattus norvegicus) (UniProt Q00961). In words: Allosteric modulation of rat GluN2C expressed in Xenopus laevis oocytes assessed as L-glutamate/glycine-induced current response at 100 uM at holding potential -60 mV by two-electrode voltage clamp method relative to L-glutamate/glycine. The series is classed as cell-based. The procedure, abridged:
as §2

In series [14] the target is Glutamate NMDA receptor; Grin1/Grin2a (Rattus norvegicus) (UniProt P35439+Q00959). In words: Negative allosteric modulation of rat GluN1/GluN2A expressed in Xenopus laevis oocytes assessed as inhibition of L-glutamate/glycine-induced current response at holding potential -60 mV by two-electrode voltage clamp method relative to untreated control. Further details: concentration or dose not given beside the values. It is filed as cell-based. The procedure, abridged:
as §1

A short description of series [15]: Solubility of the compound at 100 uM. It is filed as physicochemical. The essentials:
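Compounds were inspected for visible precipitation at the concentrations used in the oocyte assays.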

Series [16] deals with T3, Glutamate NMDA receptor; Grin1/Grin2c. Put plainly: Positive allosteric modulation of rat GluN1/GluN2C expressed in Xenopus laevis oocytes assessed as potentiation of L-glutamate/glycine-induced current response at holding potential -60 mV by two-electrode voltage clamp method. It is filed as cell-based. The procedure, abridged:
as §1

The target in series [17] is Glutamate receptor ionotropic, NMDA 2A (Rattus norvegicus) (UniProt Q00959). Put plainly: Agonist activity at rat GluN2A expressed in Xenopus laevis oocytes assessed effect on current response at holding potential -60 mV by two-electrode voltage clamp method relative to L-glutamate/glycine. The series is classed as cell-based. The procedure, abridged:
as §2

For series [18], the target named is T1, Glutamate NMDA receptor; Grin1/Grin2a. In words: Positive allosteric modulation of rat GluN1/GluN2A expressed in Xenopus laevis oocytes assessed as potentiation of L-glutamate/glycine-induced current response at holding potential -60 mV by two-electrode voltage clamp method. The series is classed as cell-based. The procedure, abridged: as §1
For series [19], the target named is Glutamate receptor ionotropic, NMDA 2C (Rattus norvegicus) (UniProt Q00961). In words: Positive allosteric modulation of rat GluN2C expressed in Xenopus laevis oocytes assessed as potentiation of L-glutamate/glycine-induced current response at holding potential -60 mV by two-electrode voltage clamp method relative to L-glutamate/glycine. It is filed as cell-based. Further details: concentration or dose not given beside the values. The procedure, abridged: as §1

The target is the same in series [20]. Put plainly: Agonist activity at rat GluN2C expressed in Xenopus laevis oocytes assessed effect on current response at holding potential -60 mV by two-electrode voltage clamp method relative to L-glutamate/glycine. It is filed as cell-based. The essentials: as §2
Series [21] concerns the target T2, Ionotropic glutamate receptor NMDA 1/2D. In words: Positive allosteric modulation of rat GluN1/GluN2D expressed in Xenopus laevis oocytes assessed as potentiation of L-glutamate/glycine-induced current response at holding potential -60 mV by two-electrode voltage clamp method. It is filed as cell-based. The procedure, abridged: as §1
Series [22] addresses Glutamate receptor ionotropic, NMDA 2B (Rattus norvegicus) (UniProt Q00960). Put plainly: Agonist activity at rat GluN2B expressed in Xenopus laevis oocytes assessed as effect on current response at holding potential -60 mV by two-electrode voltage clamp method relative to L-glutamate/glycine. The series is classed as cell-based. The procedure, abridged:
as §2

For series [23], the target named is Glutamate receptor ionotropic, NMDA 2D (Rattus norvegicus) (UniProt Q62645). In words: Agonist activity at rat GluN2D expressed in Xenopus laevis oocytes assessed as effect on current response at holding potential -60 mV by two-electrode voltage clamp method relative to L-glutamate/glycine. The series is classed as cell-based. The procedure, abridged:
as §2

In series [24] the target is Glutamate receptor ionotropic, NMDA 2B (Rattus norvegicus) (UniProt Q00960). Put plainly: Positive allosteric modulation of rat GluN2B expressed in Xenopus laevis oocytes assessed as potentiation of L-glutamate/glycine-induced current response at holding potential -60 mV by two-electrode voltage clamp method relative to L-glutamate/glycine. It is filed as cell-based. The essentials: as §1

In series [25] the target is Glutamate receptor ionotropic, NMDA 2D (Rattus norvegicus) (UniProt Q62645). Put plainly: Positive allosteric modulation of rat GluN2D expressed in Xenopus laevis oocytes assessed as potentiation of L-glutamate/glycine-induced current response at holding potential -60 mV by two-electrode voltage clamp method relative to L-glutamate/glycine. It is filed as cell-based. Also on record: concentration or dose not given beside the values. The procedure, abridged: as §1

Series [26] has as its target T5, Glutamate NMDA receptor; Grin1/Grin2b. In words: Positive allosteric modulation of rat GluN1/GluN2B expressed in Xenopus laevis oocytes assessed as potentiation of L-glutamate/glycine-induced current response at holding potential -60 mV by two-electrode voltage clamp method. The series is classed as cell-based. The essentials: as §1
Series [27] addresses Glutamate receptor ionotropic, NMDA 2A (Rattus norvegicus) (UniProt Q00959). Put plainly: Positive allosteric modulation of rat GluN2A expressed in Xenopus laevis oocytes assessed as potentiation of L-glutamate/glycine-induced current response at holding potential -60 mV by two-electrode voltage clamp method relative to L-glutamate/glycine. It is filed as cell-based. Also on record: concentration or dose not given beside the values. The procedure, abridged:
as §1

With `O=C(O)c1cc2cc(/C=C/c3ccccc3[N+](=O)[O-])ccc2cc1O`, the IC50 in series [1] was 6 µM; in series [2] it was 2.9 µM; in series [4], 8.2 µM; in series [8], 32.2 µM. In addition, the Activity is 79.7% in [3]; 56.1% in series [5]; 80.5% in series [9]; 26.8% in [10]; 61.3% in series [11]; 80.1% in series [12]. For the same compound, the Activity in [13] was found to be 35.1%; in series [14], 30.5%. Moreover, the result in [6] and in [7] was Active. In addition, the solubility result in series [15] is “Soluble”.
Consider `C=C(CCC(C)C)c1ccc2cc(C(=O)O)ccc2c1`, for which the EC50 in series [16] worked out at 26.1 µM; in series [18], 114 µM; in series [21], 72.3 µM; in [26] it was 116 µM. Besides, the result in series [17], in series [20], in series [22] and in series [23] was inactive. In addition, the Activity in [5] was 265%; in series [19], 137%; in [9], 163%; in [24], 417%; in [10], 310%; in series [25], 277%. The values for the Activity in [13] and in series [27] were 349% and 230%, respectively. For the same compound, the solubility entry in series [15] is on record as “Soluble”.

By IC50 is commonly meant the point on the concentration scale where inhibition reaches its midpoint. By EC50 is commonly meant the midpoint of the concentration-response curve.
